Test results taken from ChEMBL document CHEMBL1926537, “Catalytic inhibition of eukaryotic topoisomerases I and II by flavonol glycosides extracted from Vicia faba and Lotus edulis” (J Nat Prod, 2011).
pIC50: −log10 of the molar value. Active and inactive are the calls of the source. No cut-off for these calls is given here.

Legend:
DNA topoisomerase 1 = biological target: T1, DNA topoisomerase 1 (Homo sapiens, UniProt P11387); test: Inhibition of human topoisomerase 1-mediated relation of supercoiled DNA after 45 mins
T1 sequence (P11387 whole entry): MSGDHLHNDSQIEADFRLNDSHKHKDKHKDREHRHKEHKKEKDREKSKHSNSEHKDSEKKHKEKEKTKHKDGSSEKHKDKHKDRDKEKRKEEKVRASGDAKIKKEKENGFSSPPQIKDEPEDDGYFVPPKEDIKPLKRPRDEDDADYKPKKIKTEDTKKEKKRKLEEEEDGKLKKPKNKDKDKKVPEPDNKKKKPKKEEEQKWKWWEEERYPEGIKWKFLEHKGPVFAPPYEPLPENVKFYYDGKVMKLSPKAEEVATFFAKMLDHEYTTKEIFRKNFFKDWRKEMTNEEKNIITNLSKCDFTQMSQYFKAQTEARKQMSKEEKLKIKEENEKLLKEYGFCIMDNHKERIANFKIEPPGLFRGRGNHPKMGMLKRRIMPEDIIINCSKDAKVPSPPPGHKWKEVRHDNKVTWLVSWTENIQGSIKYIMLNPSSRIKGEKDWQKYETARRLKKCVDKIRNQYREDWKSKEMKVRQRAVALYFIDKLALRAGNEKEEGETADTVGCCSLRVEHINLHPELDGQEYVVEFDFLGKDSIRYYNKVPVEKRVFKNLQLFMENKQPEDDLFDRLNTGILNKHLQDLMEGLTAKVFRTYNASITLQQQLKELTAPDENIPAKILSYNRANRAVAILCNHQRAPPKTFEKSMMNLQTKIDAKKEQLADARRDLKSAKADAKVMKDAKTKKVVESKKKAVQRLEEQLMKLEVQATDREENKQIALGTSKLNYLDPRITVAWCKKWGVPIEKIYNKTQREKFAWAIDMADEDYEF
Outline: (§1)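 Screened at 500 μM, then 100–500 μM. Read-out is 0.8% agarose gel with ethidium stain and densitometry of the supercoiled fraction. IC50 is the 50% inhibition of relaxation; triplicate, mean ± SEM.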

[1] = Inhibition of wheat germ topoisomerase 1-mediated relaxation of supercoiled DNA after 45 mins; design: species or system Triticum aestivum
Outline: (§2)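 Tested at 500 μM, then 75–1000 μM. Percent inhibition derived from the supercoiled fraction on 0.8% agarose gels stained with ethidium; IC50 at 50% inhibition of relaxation; triplicate, mean ± SEM.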

[2] = biological target: T2, DNA topoisomerase 1 (Homo sapiens) (UniProt P11387); test: Inhibition of human topoisomerase 1-mediated relation of supercoiled DNA at 500 uM after 45 mins; outline: as §1
T2 sequence (whole entry): T1 sequence (P11387 whole entry)

Triticum aestivum [3] = test: Inhibition of wheat germ topoisomerase 1-mediated relaxation of supercoiled DNA at 500 uM after 45 mins; outline: as §2
[4] = biological target: T3, DNA topoisomerase 2-alpha (Homo sapiens, UniProt P11388); test: Inhibition of human topoisomerase 2-mediated relation of supercoiled DNA at 500 uM after 60 mins
T3 sequence (P11388 whole entry): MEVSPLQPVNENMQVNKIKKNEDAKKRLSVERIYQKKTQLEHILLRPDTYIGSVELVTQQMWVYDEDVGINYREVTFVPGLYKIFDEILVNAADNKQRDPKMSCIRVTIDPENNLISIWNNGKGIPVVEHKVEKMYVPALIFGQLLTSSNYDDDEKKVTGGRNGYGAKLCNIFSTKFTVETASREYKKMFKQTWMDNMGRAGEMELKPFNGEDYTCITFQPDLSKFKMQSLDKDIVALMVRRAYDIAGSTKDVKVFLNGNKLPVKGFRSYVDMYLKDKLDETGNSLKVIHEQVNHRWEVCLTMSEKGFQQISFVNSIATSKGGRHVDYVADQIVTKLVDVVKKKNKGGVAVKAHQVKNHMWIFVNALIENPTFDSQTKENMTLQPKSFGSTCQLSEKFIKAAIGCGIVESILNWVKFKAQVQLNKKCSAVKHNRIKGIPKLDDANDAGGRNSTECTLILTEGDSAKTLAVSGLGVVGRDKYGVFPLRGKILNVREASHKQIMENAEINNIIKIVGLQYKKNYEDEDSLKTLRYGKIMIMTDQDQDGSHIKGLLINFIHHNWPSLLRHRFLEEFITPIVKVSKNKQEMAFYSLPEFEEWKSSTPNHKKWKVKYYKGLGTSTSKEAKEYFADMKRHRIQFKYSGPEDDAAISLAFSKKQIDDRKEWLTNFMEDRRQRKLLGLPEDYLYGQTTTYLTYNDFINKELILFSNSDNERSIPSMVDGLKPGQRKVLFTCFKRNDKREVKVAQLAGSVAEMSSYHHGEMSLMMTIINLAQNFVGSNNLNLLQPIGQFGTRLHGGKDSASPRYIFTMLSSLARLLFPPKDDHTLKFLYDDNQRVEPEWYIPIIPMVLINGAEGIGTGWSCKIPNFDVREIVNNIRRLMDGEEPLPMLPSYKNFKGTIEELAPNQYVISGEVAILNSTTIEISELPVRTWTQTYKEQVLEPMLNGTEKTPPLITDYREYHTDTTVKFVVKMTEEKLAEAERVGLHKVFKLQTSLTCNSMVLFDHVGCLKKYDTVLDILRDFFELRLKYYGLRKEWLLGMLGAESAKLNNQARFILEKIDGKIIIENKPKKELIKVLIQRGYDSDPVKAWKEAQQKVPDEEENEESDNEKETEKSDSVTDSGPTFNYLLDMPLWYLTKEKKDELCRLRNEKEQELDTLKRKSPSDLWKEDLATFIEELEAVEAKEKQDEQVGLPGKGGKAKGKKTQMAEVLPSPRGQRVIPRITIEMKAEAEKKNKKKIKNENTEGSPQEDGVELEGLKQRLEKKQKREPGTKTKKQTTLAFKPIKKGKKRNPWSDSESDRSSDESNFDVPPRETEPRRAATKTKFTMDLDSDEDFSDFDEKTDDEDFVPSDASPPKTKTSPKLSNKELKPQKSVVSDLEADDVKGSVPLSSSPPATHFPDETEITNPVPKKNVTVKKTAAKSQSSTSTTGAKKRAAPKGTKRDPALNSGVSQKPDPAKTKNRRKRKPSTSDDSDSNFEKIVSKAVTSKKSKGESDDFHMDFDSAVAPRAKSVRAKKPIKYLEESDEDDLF

[5] = biological target: T3, DNA topoisomerase 2-alpha; test: Inhibition of human topoisomerase 2-mediated relation of supercoiled DNA after 60 mins
[6] = biological target: T3, DNA topoisomerase 2-alpha; test: Inhibition of human topoisomerase 2-mediated relation of supercoiled DNA at 100 to 1000 uM after 60 mins
[7] = biological target: T3, DNA topoisomerase 2-alpha; test: Inhibition of human topoisomerase 2-mediated relation of supercoiled DNA at 400 uM after 60 mins
[8] = biological target: T3, DNA topoisomerase 2-alpha; test: Inhibition of human topoisomerase 2-mediated relation of supercoiled DNA at 800 uM after 60 mins
[9] = biological target: T2, DNA topoisomerase 1 (Homo sapiens); test: Inhibition of human topoisomerase 1-mediated relation of supercoiled DNA at 100 uM after 45 mins; outline: as §1
[10] = biological target: T3, DNA topoisomerase 2-alpha; test: Inhibition of human topoisomerase 2-mediated relation of supercoiled DNA at 100 uM after 60 mins
Triticum aestivum [11] = test: Inhibition of wheat germ topoisomerase 1-mediated relaxation of supercoiled DNA at 75 uM after 45 mins; outline: as §2
HepG2 [12] = test: Growth inhibition of human HepG2 cells after 48 hrs by XTT assay; format: functional, cell-based; settings: HepG2, 48 h
Outline: (§3)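 XTT assay; HeLa, MCF7 and HepG2 seeded at 1.5 × 104, 2 × 104 and 3.5 × 10^4 cells/well in DMEM with 10% heat-inactivated FBS and penicillin/streptomycin, grown 24 h at 37 °C in 5% CO2. Compound added in DMEM-PS (100–500 μM) for 48 h, then XTT 4 h; OD at 450 nm, reference 650 nm. Etoposide 100 μM positive control; mean ± SEM.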

Triticum aestivum [13] = test: Inhibition of wheat germ topoisomerase 1-mediated relaxation of supercoiled DNA at 1000 uM after 45 mins; outline: as §2
MCF7 [14] = test: Growth inhibition of human MCF7 cells after 48 hrs by XTT assay; format: functional, cell-based; settings: MCF7, 48 h; outline: as §3
HeLa [15] = test: Growth inhibition of human HeLa cells after 48 hrs by XTT assay; format: functional, cell-based; outline: as §3
MCF7 [16] = test: Growth inhibition of human MCF7 cells at 100 uM after 48 hrs by XTT assay; format: functional; settings: MCF7, 48 h, read-out: GI; outline: as §3
HepG2 [17] = test: Growth inhibition of human HepG2 cells at 100 uM after 48 hrs by XTT assay; format: functional; settings: HepG2, 48 h, read-out: GI; outline: as §3
HeLa [18] = test: Growth inhibition of human HeLa cells at 100 uM after 48 hrs by XTT assay; format: functional; settings: read-out: GI; outline: as §3

Compound	pIC50 (DNA topoisomerase 1)	pIC50 [1]	inhibition [2]	inhibition (Triticum aestivum [3])	inhibition [4]	pIC50 [5]	inhibition [6]	further results
C[C@@H]1O[C@@H](Oc2cc(O)c3c(=O)c(O[C@@H]4O[C@H](CO)[C@H](O)[C@H](O)[C@H]4O)c(-c4ccc(O)cc4)oc3c2)[C@H](O)[C@H](O)[C@H]1O	3.74	3.70	Active	Active	Active			
C[C@@H]1O[C@@H](Oc2cc(O)c3c(=O)c(O[C@H]4OC[C@@](O)(CO)[C@@H]4O)c(-c4ccc(O)cc4)oc3c2)[C@H](O)[C@H](O)[C@H]1O					Active	3.26	Dose-dependent effect	inhibition [7]: 44%; inhibition [8]: 80%
C[C@@H]1O[C@@H](Oc2cc(O)c3c(=O)c(O[C@@H]4OC[C@H](O)[C@H](O)[C@H]4O)c(-c4ccc(O)cc4)oc3c2)[C@H](O)[C@H](O)[C@H]1O	3.60	3.62	Active	Active	Active	3.48	Dose-dependent effect	
C[C@@H]1O[C@@H](Oc2cc(O)c3c(=O)c(O[C@@H]4O[C@H](CO)[C@@H](O)[C@H](O)[C@H]4O)c(-c4ccc(O)cc4)oc3c2)[C@H](O)[C@H](O)[C@H]1O	3.96	3.46	94%	Active	Active	3.22	Dose-dependent effect	inhibition [9]: 45%
C[C@@H]1O[C@@H](Oc2cc(O)c3c(=O)c(O[C@@H]4O[C@H](CO)[C@@H](O)[C@H](O)[C@H]4O[C@@H]4O[C@@H](C)[C@H](O)[C@@H](O)[C@H]4O)c(-c4ccc(O)cc4)oc3c2)[C@H](O)[C@H](O)[C@H]1O	3.66		Active		Active			
CC(=O)OC[C@]1(O)CO[C@H](Oc2c(-c3ccc(O)cc3)oc3cc(O[C@@H]4O[C@@H](C)[C@H](O)[C@@H](O)[C@H]4O)cc(O)c3c2=O)[C@H]1O	3.82	3.92	Active	Active	88%	3.62	Dose-dependent effect	inhibition [10]: 22%; inhibition (Triticum aestivum [11]): 44%; pIC50 (HepG2 [12]): 3.39; inhibition (Triticum aestivum [13]): 99%; pIC50 (MCF7 [14]): 3.46; pIC50 (HeLa [15]): 3.46
C[C@@H]1O[C@@H](Oc2cc(O)c3c(=O)c(O[C@@H]4O[C@H](CO)[C@H](O)[C@H](O)[C@H]4O[C@@H]4O[C@@H](C)[C@H](O)[C@@H](O)[C@H]4O)c(-c4ccc(O)cc4)oc3c2)[C@H](O)[C@H](O)[C@H]1O	3.59	3.82	Active	Active	Active			
COc1cc([C@@H]2c3cc4c(cc3[C@@H](O[C@@H]3O[C@@H]5CO[C@@H](C)O[C@H]5[C@H](O)[C@H]3O)[C@H]3COC(=O)[C@H]23)OCO4)cc(OC)c1O [ETOPOSIDE]								inhibition of growth at 100 µM (MCF7 [16]): 100%; inhibition of growth at 100 µM (HepG2 [17]): 100%; inhibition of growth at 100 µM (HeLa [18]): 100%
